From ChEMBL document CHEMBL1275524, “Activities of antifungal agents against yeasts and filamentous fungi: assessment according to the methodology of the European Committee on Antimicrobial Susceptibility Testing” (2008)
Values after ≈ are worked out from the molar mass of the structure shown.

Assays:
Aspergillus niger [1] = experiment: Antifungal activity against Aspergillus niger; type: functional
Mucor hiemalis = experiment: Antifungal activity against Mucor hiemalis by EUCAST method; type: functional; details: read-out: MEC
Talaromyces marneffei [2] = experiment: Antifungal activity against Penicillium marneffei; type: functional
Aspergillus fumigatus = experiment: Antifungal activity against Aspergillus fumigatus; type: functional
Penicillium sp. [3] = experiment: Antifungal activity against Penicillium species by EUCAST method; type: functional; details: read-out: MEC
Clavispora lusitaniae = experiment: Antifungal activity against Candida lusitaniae by EUCAST method; type: functional
Method in brief: (§1)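 Broth microdilution in flat-bottom plates in RPMI 1640 with 2% glucose; inoculum 0.5 × 105 to 2.5 × 10^5 CFU/ml. MICs were read spectrophotometrically at 24 h. AMB endpoint: ≥90% growth reduction vs drug-free control well. Azole and CPF endpoint: 50% reduction in optical density. MFC was taken as the lowest concentration giving 99% killing.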

Curvularia lunata = experiment: Antifungal activity against Curvularia lunata; type: functional
Lichtheimia corymbifera = experiment: Antifungal activity against Absidia corymbifera; type: functional
Rhizopus [4] = experiment: Antifungal activity against Rhizopus species by EUCAST method; type: functional; details: read-out: MEC
Method in brief: (§2)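 Broth microdilution following the EUCAST reference procedure for spore-forming moulds, in flat-bottom plates with RPMI 1640 plus 2% glucose. Inoculum was 2 × 10^5 to 5 × 10^5 CFU/ml. MICs were read visually at 24 and 48 h as 100% growth reduction versus a drug-free control for polyenes and azoles. MEC was used for caspofungin. Tests were run in duplicate and repeated twice.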

Geotrichum candidum [5] = experiment: Antifungal activity against Geotrichum candidum; type: functional
Candida parapsilosis [6] = experiment: Antifungal activity against Candida parapsilosis; type: functional; details: Lodderomyces parapsilosis; method in brief: as §1
Curvularia australiensis = experiment: Antifungal activity against Bipolaris australiensis; type: functional
Method in brief: (§3)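 Dematiaceous fungi were tested by the EUCAST spore-forming mold reference procedure: flat-bottom microdilution plates, RPMI 1640 plus 2% glucose, inoculum 2 × 105 to 5 × 10^5 CFU/ml. Endpoints were read visually at 24 and 48 h. Polyenes and azoles: 100% growth reduction vs drug-free control. CPF: minimum effective concentration. Run in duplicate and repeated twice.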

Geotrichum candidum [7] = experiment: Antifungal activity against Geotrichum candidum by EUCAST method; type: functional
Scedosporium apiospermum [8] = experiment: Antifungal activity against Scedosporium apiospermum; type: functional; method in brief: as §2
Sporothrix schenckii [9] = experiment: Antifungal activity against Sporothrix schenckii; type: functional; method in brief: as §2
Sporothrix schenckii [10] = experiment: Antifungal activity against Sporothrix schenckii by EUCAST method; type: functional; details: read-out: MEC; method in brief: as §2
Candida parapsilosis [11] = experiment: Antifungal activity against Candida parapsilosis by EUCAST method; type: functional; details: Lodderomyces parapsilosis; method in brief: as §1
Fusarium solani = experiment: Antifungal activity against Fusarium solani; type: functional
Penicillium sp. [12] = experiment: Antifungal activity against Penicillium species; type: functional
Pichia kudriavzevii = experiment: Antifungal activity against Candida krusei by EUCAST method; type: functional; method in brief: as §1
Cryptococcus gattii = experiment: Antifungal activity against Cryptococcus neoformans var. gattii; type: functional, Cryptococcus bacillisporus
Method in brief: (§4)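 EUCAST yeast microdilution, modified for nonfermentative yeasts: plates were sealed and agitated at 350 rpm and 30°C for 48 h.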

Trichosporon asahii = experiment: Antifungal activity against Trichosporon asahii by EUCAST method; type: functional
Method in brief: (§5)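 Nonfermentative yeasts were tested by the EUCAST microdilution recommendations with one change: plates were sealed and agitated at 350 rpm and 30°C for 48 h.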

Scedosporium apiospermum [13] = experiment: Antifungal activity against Scedosporium apiospermum by EUCAST method; type: functional; details: read-out: MEC; method in brief: as §2
Aspergillus niger [14] = experiment: Antifungal activity against Aspergillus niger by EUCAST method; type: functional
Talaromyces marneffei [15] = experiment: Antifungal activity against Penicillium marneffei by EUCAST method; type: functional; details: read-out: MEC
[16] = Antifungal activity against Rhinocladiella aquaspersa; type: functional; method in brief: as §3
Nakaseomyces glabratus [17] = experiment: Antifungal activity against Candida glabrata; type: functional; method in brief: as §1
Trichosporon inkin = experiment: Antifungal activity against Trichosporon inkin; type: functional; method in brief: as §5
Candida tropicalis = experiment: Antifungal activity against Candida tropicalis; type: functional; method in brief: as §1
Aspergillus terreus [18] = experiment: Antifungal activity against Aspergillus terreus; type: functional
[19] = Antifungal activity against Rhizopus microsporus var. oligosporus by EUCAST method; type: functional; method in brief: as §2
Nakaseomyces glabratus [20] = experiment: Antifungal activity against Candida glabrata by EUCAST method; type: functional; method in brief: as §1
Aspergillus terreus [21] = experiment: Antifungal activity against Aspergillus terreus by EUCAST method; type: functional
Rhizopus [22] = experiment: Antifungal activity against Rhizopus species; type: functional; method in brief: as §2
Lomentospora prolificans = experiment: Antifungal activity against Scedosporium prolificans by EUCAST method; type: functional; details: read-out: MEC; method in brief: as §2
[23] = Antifungal activity against Cryptococcus neoformans var. neoformans; type: functional; details: Cryptococcus deneoformans; method in brief: as §4

CC[C@H](C)C[C@H](C)CCCCCCCCC(=O)N[C@H]1C[C@@H](O)[C@@H](NCCN)NC(=O)[C@@H]2[C@@H](O)CCN2C(=O)[C@H]([C@H](O)CCN)NC(=O)[C@H]([C@H](O)[C@@H](O)c2ccc(O)cc2)NC(=O)[C@@H]2C[C@@H](O)CN2C(=O)[C@H]([C@@H](C)O)NC1=O [CASPOFUNGIN]
MFC (Aspergillus niger [1]): > 8 µg/mL
minimal effective concentration (Mucor hiemalis): > 8 µg/mL
MFC (Talaromyces marneffei [2]): > 8 µg/mL
MFC (Aspergillus fumigatus): > 8 µg/mL
minimal effective concentration (Penicillium sp. [3]): > 8 µg/mL
MIC (Clavispora lusitaniae): 0.32 µg/mL (≈ 0.293 µM)
MFC (Curvularia lunata): > 8 µg/mL
MFC (Lichtheimia corymbifera): > 8 µg/mL
minimal effective concentration (Rhizopus [4]): > 8 µg/mL
MFC (Geotrichum candidum [5]): > 8 µg/mL
MFC (Candida parapsilosis [6]): 0.25 µg/mL (≈ 0.229 µM)
MFC (Curvularia australiensis): > 8 µg/mL
MIC (Geotrichum candidum [7]): 3 µg/mL (≈ 2.74 µM)
MFC (Scedosporium apiospermum [8]): > 8 µg/mL
MFC (Sporothrix schenckii [9]): > 8 µg/mL
minimal effective concentration (Sporothrix schenckii [10]): > 8 µg/mL
MIC (Candida parapsilosis [11]): 0.82 µg/mL (≈ 0.75 µM)
MFC (Fusarium solani): > 8 µg/mL
MFC (Penicillium sp. [12]): > 8 µg/mL
MIC (Pichia kudriavzevii): 0.58 µg/mL (≈ 0.53 µM)
MFC (Cryptococcus gattii): > 8 µg/mL
MIC (Trichosporon asahii): 4 µg/mL (≈ 3.66 µM)
minimal effective concentration (Scedosporium apiospermum [13]): > 8 µg/mL
MIC (Aspergillus niger [14]): 0.36 µg/mL (≈ 0.329 µM)
minimal effective concentration (Aspergillus niger [14]; read-out: MEC): 0.25 µg/mL
minimal effective concentration (Talaromyces marneffei [15]): > 8 µg/mL
MFC [16]: > 8 µg/mL
MFC (Nakaseomyces glabratus [17]): 0.15 µg/mL (≈ 0.137 µM)
MFC (Trichosporon inkin): > 8 µg/mL
MFC (Candida tropicalis): 0.5 µg/mL (≈ 0.457 µM)
MFC (Aspergillus terreus [18]): > 8 µg/mL
MEC [19]: > 8 µg/mL
MIC (Nakaseomyces glabratus [20]): 0.32 µg/mL (≈ 0.293 µM)
MIC (Aspergillus terreus [21]): 0.19 µg/mL (≈ 0.174 µM)
minimal effective concentration (Aspergillus terreus [21]; read-out: MEC): 0.125 µg/mL
MFC (Rhizopus [22]): > 8 µg/mL
minimal effective concentration (Lomentospora prolificans): > 8 µg/mL
MFC [23]: > 8 µg/mL
